Laboratory results published in ChEMBL document CHEMBL1153414, “Discovering potent inhibitors against the beta-hydroxyacyl-acyl carrier protein dehydratase (FabZ) of Helicobacter pylori: structure-based design, synthesis, bioassay, and crystal structure determination” (J Med Chem, 2009).
≈ marks a conversion by molar mass, not a printed value. Calls of active or inactive are those of the source. The rule behind the calls is not given here.

Columns and labels:
Helicobacter pylori [1] = experiment: Inhibition of Helicobacter pylori FabZ at 50 uM
Method in brief: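 HpFabZ activity read spectrophotometrically as the A260 decrease during crotonoyl-CoA conversion to β-hydroxybutyryl-CoA. Single inhibitor level of 50 µM, compound in 1% DMSO preincubated with enzyme for 1 h before assay start.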

[2] = Inhibition of Helicobacter pylori FabZ
Method in brief: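 Spectrophotometric HpFabZ assay following the drop in A260 as crotonoyl-CoA converts to β-hydroxybutyryl-CoA. Compounds in 1% DMSO preincubated with enzyme 1 h before starting the reaction. IC50 from logistic fit of dose-response inhibition data. Means of three determinations.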

Helicobacter pylori [3] = experiment: Antimicrobial activity against Helicobacter pylori ATCC 43504 by standard agar dilution method; format: functional
Method in brief: (§1)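 Inoculum: H. pylori swabbed into sterile saline to 2.0 McFarland turbidity. Plates incubated at 37 °C under microaerobic gas (85% N₂, 10% CO₂, 5% O₂), read after 3 days. Compound-free agar as control.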

Helicobacter pylori [4] = experiment: Antimicrobial activity against Helicobacter pylori SS1 by standard agar dilution method; format: functional; method in brief: as §1

Q: For `O=C(N/N=C/c1cc(Br)c(O)c(Br)c1O)c1ccccc1`, which inhibition (Helicobacter pylori [1]) is on record?
A: 38.8%

Q: For `COCCN1C(=O)/C(=C\c2ccc(-c3ccc(Cl)c(C(=O)O)c3)o2)S/C1=N/c1ccc2ccccc2c1`, which inhibition (Helicobacter pylori [1]) is on record?
A: 32.2%

Q: Which IC50 [2] does the source give for `O=C(N/N=C/c1cc(Br)c(O)c(Br)c1O)c1ccc2c(c1)Cc1ccccc1-2` here?
A: 3.75 µM

Q: And the MIC (Helicobacter pylori [3])?
A: 50 µg/mL (≈ 99.6 µM)

Q: And the MIC (Helicobacter pylori [4])?
A: 100 µg/mL (≈ 199 µM)

Q: For `COC(=O)c1cc(-c2ccc(/C=C3/S/C(=N/c4ccccc4)N(CCN4CCCC4)C3=O)o2)ccc1Cl`, which inhibition (Helicobacter pylori [1]) is on record?
A: inactive

Q: For `COCCN1C(=O)/C(=C\c2ccc(-c3ccc(Cl)c(C(=O)O)c3)o2)S/C1=N/c1ccc(OC)cc1`, which inhibition (Helicobacter pylori [1]) is on record?
A: 15.4%

Q: For `COCCN1C(=O)/C(=C\c2ccc(-c3ccc(Cl)cc3)o2)S/C1=N/c1ccccc1`, which inhibition (Helicobacter pylori [1]) is on record?
A: inactive

Q: What does the source list for `O=C(N/N=C/c1cc(Br)c(O)c(Br)c1O)c1ccc2cc(O)ccc2c1`?
A: IC50 [2]: 8.77 µM; MIC (Helicobacter pylori [3]): 100 µg/mL (≈ 208 µM); MIC (Helicobacter pylori [4]): 100 µg/mL (≈ 208 µM)

Q: For `O=C(N/N=C/c1cc(Br)c(O)c(Br)c1O)c1ccco1`, which inhibition (Helicobacter pylori [1]) is on record?
A: 39.4%

Q: Which inhibition (Helicobacter pylori [1]) does the source give for `COCCN1C(=O)/C(=C\c2ccc(-c3ccc(Cl)c(C(=O)OC)c3)o2)S/C1=N/c1ccccc1` here?
A: inactive

Q: Which inhibition (Helicobacter pylori [1]) does the source give for `COCCN1C(=O)/C(=C\c2ccc(-c3ccc(Cl)c(C(=O)OC)c3)o2)S/C1=N/c1ccc(Br)cc1` here?
A: inactive

Q: For `O=C(Cc1ccc(O)cc1)N/N=C/c1cc(Br)c(O)c(Br)c1O`, which inhibition (Helicobacter pylori [1]) is on record?
A: 50%

Q: With `O=C(N/N=C/c1cc(Br)c(O)c(Br)c1O)c1cccc(F)c1` as the compound, how does the inhibition (Helicobacter pylori [1]) read?
A: 23.3%

Q: With `COCCN1C(=O)/C(=C\c2ccc(-c3ccc(Cl)c(C(=O)O)c3)o2)S/C1=N/c1ccccc1` as the compound, how does the inhibition (Helicobacter pylori [1]) read?
A: 63.9%

Q: For `COCCN1C(=O)/C(=C\c2ccc(-c3ccc(Cl)c(C(=O)OC)c3)o2)S/C1=N/c1ccc(C(F)(F)F)cc1`, which inhibition (Helicobacter pylori [1]) is on record?
A: inactive

Q: For `COCCN1C(=O)/C(=C\c2ccc(-c3ccc(Cl)c(C(=O)OC)c3)o2)S/C1=N/c1ccccc1Br`, which inhibition (Helicobacter pylori [1]) is on record?
A: inactive

Q: With `O=C(N/N=C/c1cc(Br)c(O)c(Br)c1O)c1cc2ccccc2cc1O` as the compound, how does the IC50 [2] read?
A: 0.86 µM

Q: And the MIC (Helicobacter pylori [3])?
A: 100 µg/mL (≈ 208 µM)

Q: And the MIC (Helicobacter pylori [4])?
A: 100 µg/mL (≈ 208 µM)

Q: With `O=C(N/N=C/c1cc(Br)c(O)c(Br)c1O)c1ccncc1` as the compound, how does the inhibition (Helicobacter pylori [1]) read?
A: 36.4%

Q: What does the source list for `O=C(N/N=C/c1cc(Br)c(O)c(Br)c1O)c1ccc2cc(Br)ccc2c1`?
A: IC50 [2]: 3.55 µM; MIC (Helicobacter pylori [3]): 100 µg/mL (≈ 184 µM); MIC (Helicobacter pylori [4]): 50 µg/mL (≈ 92.1 µM)

Q: For `O=C(N/N=C/c1cc(Br)c(O)c(Br)c1O)c1cccnc1`, which IC50 [2] is on record?
A: 39.8 µM

Q: And the inhibition (Helicobacter pylori [1])?
A: 71.4%

Q: For `O=C(N/N=C/c1cc(Br)c(O)c(Br)c1O)c1ccc(-c2ccc(O)cc2)cc1`, which IC50 [2] is on record?
A: 42.7 µM

Q: And the MIC (Helicobacter pylori [3])?
A: > 100 µg/mL

Q: What about the MIC (Helicobacter pylori [4]) of the same compound?
A: > 100 µg/mL

Q: What does the source list for `O=C(N/N=C/c1cc(Br)c(O)c(Br)c1O)c1ccc(Oc2ccccc2)cc1`?
A: IC50 [2]: 12.8 µM; MIC (Helicobacter pylori [3]): inactive; MIC (Helicobacter pylori [4]): inactive

Q: For `O=C(N/N=C/c1cc(Br)c(O)c(Br)c1O)c1cccc(Br)c1`, which MIC (Helicobacter pylori [3]) is on record?
A: 100 µg/mL (≈ 203 µM)

Q: What about the inhibition (Helicobacter pylori [1]) of the same compound?
A: 96%

Q: What about the MIC (Helicobacter pylori [4]) of the same compound?
A: 100 µg/mL (≈ 203 µM)

Q: With `O=C(N/N=C/c1cc(Br)c(O)c(Br)c1O)c1ccc(F)cc1` as the compound, how does the IC50 [2] read?
A: 6.43 µM

Q: And the inhibition (Helicobacter pylori [1])?
A: 85%

Q: With `O=C(N/N=C/c1cc(Br)c(O)c(Br)c1O)c1cc(C(F)(F)F)cc(C(F)(F)F)c1` as the compound, how does the IC50 [2] read?
A: 2.13 µM

Q: And the MIC (Helicobacter pylori [3])?
A: 50 µg/mL (≈ 90.9 µM)

Q: And the MIC (Helicobacter pylori [4])?
A: 100 µg/mL (≈ 182 µM)

Q: For `COCCN1C(=O)/C(=C\c2ccc(-c3ccc(Cl)c(C(=O)OC)c3)o2)S/C1=N/c1ccc(OC)cc1`, which inhibition (Helicobacter pylori [1]) is on record?
A: inactive

Q: Which inhibition (Helicobacter pylori [1]) does the source give for `CC(=O)N/N=C/c1cc(Br)c(O)c(Br)c1O` here?
A: 15.2%

Q: Which inhibition (Helicobacter pylori [1]) does the source give for `COc1ccc(C(=O)N/N=C/c2cc(Br)c(O)c(Br)c2O)cc1` here?
A: 81.4%

Q: With `COCCN1C(=O)/C(=C\c2ccc(-c3ccc(Cl)c(C(=O)OC)c3)o2)S/C1=N/c1ccccc1F` as the compound, how does the inhibition (Helicobacter pylori [1]) read?
A: 10%

Q: Which inhibition (Helicobacter pylori [1]) does the source give for `COCCN1C(=O)/C(=C\c2ccc(-c3ccc(Cl)c(C(=O)OC)c3)o2)S/C1=N/c1ccc(F)cc1` here?
A: inactive

Q: Which inhibition (Helicobacter pylori [1]) does the source give for `COCCN1C(=O)/C(=C\c2ccc(-c3ccc(Cl)c(C(=O)OC)c3)o2)S/C1=N/c1cccc(F)c1` here?
A: inactive

Q: For `O=C(N/N=C/c1ccc(O)cc1)c1cccnc1`, which inhibition (Helicobacter pylori [1]) is on record?
A: 15.1%

Q: For `COCCN1C(=O)/C(=C\c2ccc(-c3ccc(Cl)c(C(=O)OC)c3)o2)S/C1=N/c1cccc(Br)c1`, which inhibition (Helicobacter pylori [1]) is on record?
A: 12%

Q: With `COCCN1C(=O)/C(=C\c2ccc(-c3ccc(Cl)c(C(=O)OC)c3)o2)S/C1=N/c1cccc(C(F)(F)F)c1` as the compound, how does the inhibition (Helicobacter pylori [1]) read?
A: 19.9%

Q: Which inhibition (Helicobacter pylori [1]) does the source give for `COC(=O)c1cc(-c2ccc(/C=C3/S/C(=N/c4ccccc4)N(CCCN(C)C)C3=O)o2)ccc1Cl` here?
A: inactive

Q: For `COCCN1C(=O)/C(=C\c2ccc(-c3cc(C(=O)OC)ccc3Cl)o2)S/C1=N/c1ccccc1`, which inhibition (Helicobacter pylori [1]) is on record?
A: inactive

Q: Which inhibition (Helicobacter pylori [1]) does the source give for `O=C(N/N=C/c1ccc(O)cc1O)c1cccnc1` here?
A: 25.6%

Q: For `CC(C)(C)c1ccc(C(=O)N/N=C/c2cc(Br)c(O)c(Br)c2O)cc1`, which MIC (Helicobacter pylori [3]) is on record?
A: 100 µg/mL (≈ 213 µM)

Q: What about the inhibition (Helicobacter pylori [1]) of the same compound?
A: 74.4%

Q: What about the MIC (Helicobacter pylori [4]) of the same compound?
A: 50 µg/mL (≈ 106 µM)

Q: With `O=C(N/N=C/c1cc(Br)c(O)c(Br)c1O)c1ccc2ccccc2c1O` as the compound, how does the IC50 [2] read?
A: 1.97 µM

Q: What about the MIC (Helicobacter pylori [3]) of the same compound?
A: 100 µg/mL (≈ 208 µM)

Q: What about the inhibition (Helicobacter pylori [1]) of the same compound?
A: 87%

Q: And the MIC (Helicobacter pylori [4])?
A: 100 µg/mL (≈ 208 µM)

Q: Which MIC (Helicobacter pylori [3]) does the source give for `O=C(N/N=C/c1cc(Br)c(O)c(Br)c1O)c1ccc(Br)cc1` here?
A: 100 µg/mL (≈ 203 µM)

Q: And the inhibition (Helicobacter pylori [1])?
A: 94.2%

Q: And the MIC (Helicobacter pylori [4])?
A: 100 µg/mL (≈ 203 µM)

Q: Which MIC (Helicobacter pylori [3]) does the source give for `O=C(N/N=C/c1cc(Br)c(O)c(Br)c1O)c1ccc(Cl)cc1` here?
A: > 100 µg/mL

Q: And the inhibition (Helicobacter pylori [1])?
A: 93.8%

Q: What about the MIC (Helicobacter pylori [4]) of the same compound?
A: > 100 µg/mL

Q: For `COc1c(Br)cc(/C=N/NC(=O)c2cccnc2)c(OC)c1Br`, which inhibition (Helicobacter pylori [1]) is on record?
A: 64.4%

Q: With `COCCN1C(=O)/C(=C\c2ccc(-c3ccc(Cl)c(C(=O)OC)c3)o2)S/C1=N/c1cccc(OC)c1` as the compound, how does the inhibition (Helicobacter pylori [1]) read?
A: 12.6%

Q: For `O=C(N/N=C/c1cc(Br)c(O)c(Br)c1O)c1ccc2ccccc2c1`, which MIC (Helicobacter pylori [3]) is on record?
A: 100 µg/mL (≈ 215 µM)

Q: And the inhibition (Helicobacter pylori [1])?
A: 92.6%

Q: And the MIC (Helicobacter pylori [4])?
A: 50 µg/mL (≈ 108 µM)

Q: For `O=C(N/N=C/c1cc(Br)c(O)c(Br)c1O)c1cccs1`, which inhibition (Helicobacter pylori [1]) is on record?
A: 72%

Q: Which inhibition (Helicobacter pylori [1]) does the source give for `COCCN1C(=O)/C(=C\c2ccc(-c3ccc(Cl)c(C(=O)OC)c3)o2)S/C1=N/c1ccccc1C(F)(F)F` here?
A: inactive

Q: For `COCCN1C(=O)/C(=C\c2ccc(-c3ccc(Cl)c(C(=O)OC)c3)o2)S/C1=N/c1ccccc1OC`, which inhibition (Helicobacter pylori [1]) is on record?
A: inactive

Q: With `O=C(N/N=C/c1cc(Br)c(O)c(Br)c1)c1cccnc1` as the compound, how does the inhibition (Helicobacter pylori [1]) read?
A: 62.1%

Q: With `CCN(CC)CCN1C(=O)/C(=C\c2ccc(-c3ccc(Cl)c(C(=O)OC)c3)o2)S/C1=N/c1ccccc1` as the compound, how does the inhibition (Helicobacter pylori [1]) read?
A: inactive
